What was measured:
[1] = system: PBMC; assay: Cytotoxicity against human PBMC at 40 to 80 uM after 24 to 48 hrs by MTT assay; format: cell-based
Summary of the method: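 hPBMC from fresh blood of three healthy male volunteers, isolated on Ficoll-Hypaque (1.077 g/mL) at 900g for 30 min and washed, then seeded in complete RPMI-1640. Exposed to 10–80 μM for 24 and 48 h, with DMSO below 0.05%. MTT was read at 492 nm after formazan in DMSO. Inhibition % = (control−sample)/(control−blank)×100; mean ± SD, three independent experiments.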

[2] = system: HT-1080; assay: Cytotoxicity against human HT1080 cells assessed as growth inhibition after 24 hrs by MTT assay; format: functional, cell-based; details: HT-1080, 24 h

| Compound | Activity [1] | IC50 [2] |
| --- | --- | --- |
| CC(=O)O[C@H]1C(=O)[C@@]2(C)[C@H]([C@H](OC(=O)c3ccccc3)[C@]3(O)C[C@H](OC(=O)[C@H](O)[C@@H](NC(=O)c4ccccc4)c4ccccc4)C(C)=C1C3(C)C)[C@]1(OC(C)=O)CO[C@@H]1C[C@@H]2O [PACLITAXEL] | Non-toxic | 6 µM |
| O=c1[nH]cc(F)c(=O)[nH]1 [FLUOROURACIL] | Non-toxic | 70.8 µM |
